Measurements: paper PMC9075125 (RSC Advances, 2019)

Experiments:
Assay in all cases: Cell proliferation assay
Type in all cases: cell-based
[1] = system: human breast cancer cell line MCF-7; settings: MCF7, 48 h, read-out: IC50, antiproliferation, Human breast cancer (MCF-7)
Procedure, shortened: (§1)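 Log-phase adherent cells were seeded at 5 × 10^4 cells per mL and allowed 24 h before test compound was added at a range of concentrations for 48 h. MTT (5 mg mL−1 stock) was added for a further 4 h. Medium was removed, formazan dissolved in DMSO, and the plate read on a microplate reader. IC50 was calculated from dose–response curves of three independent assays.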

[2] = system: non-small cell lung cancer cell line NCI-H460; settings: Homo sapiens, NCI-H460, 48 h, read-out: IC50, antiproliferation, Non-small cell lung cancer (H460)
Procedure, shortened: as §1

[3] = system: human colon cancer cell line HT-29; settings: HT-29, 48 h, read-out: IC50, antiproliferation, Human colon cancer (HT-29)
Procedure, shortened: as §1

CC[C@@]1(O)C(=O)OCc2c1cc1n(c2=O)Cc2cc3ccccc3nc2-1 [CPT, camptothecin]
IC50 [1]: 370 ± 50 nM | IC50 [2]: 40 ± 2 nM | IC50 [3]: 40 ± 20 nM
